Measured values reported in ChEMBL document CHEMBL1148815, “New series of antiprion compounds: pyrazolone derivatives have the potent activity of inhibiting protease-resistant prion protein accumulation” (J Med Chem, 2007).

Legend:
[1] = Cytotoxicity against mouse F3 cells by MTT assay; format: cell-based; settings: n2a #58 f3
ScN2a [2] = assay: Cytotoxicity against mouse ScN2a cells by MTT assay; format: cell-based
[3] = Cytotoxicity against human NB69 cells by MTT assay; format: cell-based; settings: read-out: LD50 (the source's name)
[4] = Antiprion activity in F3 cells assessed as inhibition of protease-resistant prion protein accumulation; format: functional, cell-based; settings: Mus musculus, N2a #58 F3
How it was run: (§1)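 Mouse N2a cells carrying RML scrapie (ScN2a) or N2a#58 cells carrying Fukuoka-1 (F3), grown in Opti-MEM with 10% FBS. Compound added at passage (10% confluency), cells grown to confluence over 3–4 days, then lysed. Lysates digested with 10 µg/mL proteinase K for 30 min at 37 °C. PrP-res detected by SDS-PAGE/immunoblot with SAF83. IC50 is the concentration halving PrP-res relative to control.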

ScN2a [5] = assay: Antiprion activity in ScN2a cells assessed as inhibition of protease-resistant prion protein accumulation; format: functional, cell-based; settings: Mus musculus; how it was run: as §1
[6] = Hydroxy radical scavenging activity by ESR spin-trapping method; format: functional
How it was run: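 A mixture of 25 mM H2O2, 25 mM DMPO and compound was UV-irradiated. Hydroxyl radical scavenging was expressed as IC50.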

[7] = Superoxide dismutase like activity assessed as inhibition of WST1 tetrazolium formation at 1 mM; format: functional; design: scale not given: the % may be the effect or the level left
How it was run: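 Xanthine-based photometric kit assay with WST-1 tetrazolium salt. Compound was tested at 1 mM.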

[8] = Superoxide dismutase like activity assessed as inhibition of WST1 tetrazolium formation at 1 mM in presence of 2 mM Cu(II); format: functional; design: scale not given: the % may be the effect or the level left

| SMILES | Activity [1] [nM] | Activity (ScN2a [2]) [nM] | CC50 [3] [µM] | IC50 [4] [µM] | IC50 (ScN2a [5]) [µM] | IC50 [6] [µM] | Activity [7] [%] | Activity [8] [%] |
| --- | --- | --- | --- | --- | --- | --- | --- | --- |
| COc1ccc(N2N=C(C)CC2=O)cc1 | > 100 | > 100 | > 1 | – | – | – | – | – |
| O=C(NC1=NN(c2ccccc2)C(=O)C1)NC1CCCC1 | > 1000 | > 1000 | > 1 | 0.158 | 0.126 | – | – | – |
| O=C1CC(c2ccc([N+](=O)[O-])cc2)=NN1c1ccccc1 | > 1000 | > 1000 | > 1 | 0.003 | 0.003 | 0.09 | 1.8 | 11.9 |
| O=C(NC1=NN(c2ccccc2)C(=O)C1)c1ccccc1 | > 1000 | > 1000 | > 1 | 1.26 | 2 | 0.22 | 9.2 | 3.2 |
| O=C1CC(C(F)(F)F)=NN1c1ccccc1 | > 1000 | > 1000 | > 1 | 0.631 | 0.398 | 0.81 | 13.4 | 7.4 |
| C=C(C)C1=NN(c2ccccc2)C(=O)C1 | > 1000 | > 1000 | > 1 | 0.794 | 0.158 | – | – | – |
| O=C(NC1=NN(c2ccccc2)C(=O)C1)Oc1ccccc1 | > 1000 | > 1000 | – | – | – | 0.38 | 5.6 | 11.6 |
| CC1=NN(c2ccccc2)C(=O)C1 [EDARAVONE] | – | – | – | – | > 1 | 0.25 | 0.6 | 5.7 |
| O=C1CC(Cc2ccccc2)=NN1c1ccccc1 | > 1000 | > 1000 | > 0.3 | – | – | – | – | – |
| CC1=NN(c2ccccc2)C(=O)C1c1ccccn1 (stereo not drawn) | > 1000 | > 1000 | > 1 | 0.631 | 0.079 | – | – | – |
| CC1=NN(c2ccccc2)C(=O)C1C1CC1 (stereo not drawn) | > 1000 | > 1000 | > 1 | – | – | 0.72 | 15.9 | 35.4 |
| CC1=NN(c2ccccc2)C(=O)C1C(=O)c1ccccc1 (stereo not drawn) | > 1000 | > 1000 | > 1 | 1 | 0.006 | 0.61 | – | – |
| COC(=O)NC1=NN(c2ccccc2)C(=O)C1 | > 1000 | > 1000 | > 1 | 0.501 | 0.006 | – | – | – |
| C=CC1CN2CC[C@H]1C[C@H]2[C@H](O)c1ccnc2ccc(OC)cc12 (single isomer, unassigned) [QUININE] | – | – | – | – | 10 | – | – | – |
| O=C(Nc1ccccc1)C1=NN(c2ccccc2)C(=O)C1 | > 1000 | > 1000 | > 1 | 1.58 | 0.398 | – | – | – |
| CC1=NN(c2ccccc2)C(=O)C1c1ccccc1 (stereo not drawn) | > 100 | > 100 | > 1 | 0.001 | 0.04 | 0.79 | – | – |
| CC1=NN(c2ccc(Cl)cc2)C(=O)C1 | > 100 | > 100 | > 1 | – | 0.0005 | – | – | – |
| C=C[C@H]1CN2CC[C@H]1C[C@@H]2[C@@H](O)c1ccnc2ccc(OC)cc12 [QUINIDINE] | – | – | – | – | 5 | – | – | – |
| O=C1CC(c2ccccc2)=NN1c1ccccc1 | > 100 | > 100 | > 1 | – | – | – | – | – |
| CC1=NN(C2CCCCC2)C(=O)C1 | > 1000 | > 1000 | > 1 | 0.025 | 0.013 | – | – | – |
| COc1ccc(C2=NN(c3ccccc3)C(=O)C2)cc1 | > 100 | > 100 | > 1 | – | – | – | – | – |
| CC1=NN(c2ccccc2)C(=O)C1CC(C)C (stereo not drawn) | > 1000 | > 1000 | > 1 | 0.016 | – | – | – | – |
